# Source: PubChem BioAssay (Broad Institute)
# SIRT5 inh – blocks human SIRT5 desuccinylation of peptide. Purified SirT5, succinyl-peptide AMC, trypsin-coupled fluorescence. inhibition, % at 15 µM. 1.1% of 330,000 active. AID 652115; in the data active = inhibition above about 15%; inconclusive = no clear call, values can overlap the other calls
# Target sequence (Q9NXA8 whole entry, looked up): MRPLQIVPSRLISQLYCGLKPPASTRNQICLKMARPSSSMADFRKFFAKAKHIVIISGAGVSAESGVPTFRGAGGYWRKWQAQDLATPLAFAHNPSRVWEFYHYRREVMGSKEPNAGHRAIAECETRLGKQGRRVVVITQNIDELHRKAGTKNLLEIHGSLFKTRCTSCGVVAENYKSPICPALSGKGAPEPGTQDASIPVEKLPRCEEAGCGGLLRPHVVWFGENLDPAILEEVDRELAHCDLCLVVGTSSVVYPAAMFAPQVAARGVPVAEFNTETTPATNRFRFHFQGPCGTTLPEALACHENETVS
# DENV2 CPE rescue – protects cells from dengue virus 2 cytopathic effect. 1.7% of 350,000 active. DENV2-infected cells, cytopathic effect rescue, plate reader. CPE inhibition, % at 9.99 µM; in the data active = CPE inhibition above about 20%, passing the limit was not always enough; inconclusive = no clear call, values can overlap the other calls; tested in BHK-21 cells;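 note: 0% = median of neutral control wells and 100% = median of positive control wells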
# FGF22 binding – shifts melting point of recombinant human FGF22; Q9HCT0; recombinant FGF22 thermal shift, SYPRO orange fluorescence; percent of sucrose octasulfate shift, DMSO zero; activity (Tm shift, normalised), % at 9.99 µM; 1.5% of 340,000 active; AID 651658;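 active = mean Tm shift, scaled 0 neutral to 100 positive control, at about 1.3% or above, every replicate too, limit read from the data; inconclusive = no clear call, values can overlap the other calls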
# Target sequence (Q9HCT0 whole entry, looked up): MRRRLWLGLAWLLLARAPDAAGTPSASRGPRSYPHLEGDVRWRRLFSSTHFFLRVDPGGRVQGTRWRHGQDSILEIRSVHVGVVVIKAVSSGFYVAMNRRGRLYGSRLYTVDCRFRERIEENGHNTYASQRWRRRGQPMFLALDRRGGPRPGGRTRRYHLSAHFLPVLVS
# XiGFP reactiv – X-chromosome reactivation activator; XiGFP mouse fibroblasts, % GFP-positive cells imaging, 3 d; cells co-treated with 5-aza-dC sensitizer; scaled so ellipticine positive control = 100%; activation, % at 7.58 µM; 0.055% of 360,000 active;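 active = mean normalized replicate activation at least 10% and every replicate at or above 10%; inconclusive = only one of the two criteria met; inactive = mean below 10% and not all replicates reach 10%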;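 note: 0% = median of on-plate neutral control wells and 100% = ellipticine 6 µM median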
#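 System: SV40-immortalized XiGFP fibroblast cells, line 68-5-11 / Incubation: 3-day compound exposure, then 15 min fixation at room temperature / Compound: single concentration per compound, delivered by pin transfer / Buffer or medium: DMEM plus 5-aza-dC sensitizer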
# ARNT-TACC3 inh – ARNT/TACC3 interaction disruption; Q9Y6A5; AlphaScreen His-ARNT PAS-B/GST-TACC3 binding, luminescence; TACC3 fragment carries E629A point mutation; inhibition, % at 9.99 µM; 0.66% of 390,000 active; AID 623870;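 active = mean inhibition of replicates at least 50% and at least half of replicates each reaching 50%; inconclusive = half or more replicates reach 50% but mean below 50%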;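 note: 0% = complete ARNT plus TACC3 wells and 100% = ARNT alone without TACC3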
# FN deposit inh – fibronectin deposition inhibition; AH1F fibroblasts, Alexa488-fibronectin deposition fluorescence, overnight; inhibition, % at 12.6 µM; 0.086% of 350,000 active;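 active = mean inhibition across replicates of 30% or more, regardless of how many single replicates reach that level; inconclusive = mean under 30% yet at least half of replicates reach 30%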;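 note: positive control wells lacked labelled fibronectin entirely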
#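 Assay system: AH1F fibroblasts assembling fluorescent fibronectin matrix; Amount: 10000 AH1F cells per well; Buffer or medium: DMEM, 2% serum; Probe or stimulus: Alexa488-fibronectin, 24 nM final in well; Doses: single compound dose, delivered by pin transfer; Incubation: 1 h adhesion, overnight exposure; Measured by: fluorescence 485/525 nm; Read-out: fibronectin deposition inhibition.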
# Numbers without * were called inactive; ? = inconclusive; . = no result shown; ! = repeats disagree. Shown are actives, neighbours in structure and some others; about 3.8% of the full set was active somewhere.
SMILES,SIRT5 inh,DENV2 CPE rescue,FGF22 binding,XiGFP reactiv,ARNT-TACC3 inh,FN deposit inh
Cc1ccc(S(=O)(=O)N2C(=O)[C@@H]3Cc4ccccc4CN3C2=O)cc1,17.0*,-2.0,0.0,0.0,.,4.1
COc1ccc2c3c([nH]c2c1)[C@H](CO)N(Cc1cccc(F)c1)CC31CN(CC2CC2)C1,3.3,?,0.0,-0.1,.,.
COc1cccc(C(=O)Nc2cccc(C(=O)N3CCOCC3)c2)c1,.,.,.,.,0.2,-2.4
COCCNC(=O)c1cc2c(c(-c3cccc(C4=CCCC4)c3)n1)[C@H](CCO)N([S@@](=O)C(C)(C)C)C2,.,4.7,0.1,0.0,32.4,0.0
Cc1sc(N/N=C/c2ccco2)nc1-c1ccccc1,0.1,-2.7,43.6*,0.3,12.7,-2.6
COc1ccccc1-c1ccc([C@@H]2[C@@H](CO)N(C(=O)C3CCOCC3)[C@H]2C#N)cc1,2.2,3.1,0.0,0.2,14.0,-0.9
CC(=O)N1CC(=O)N2[C@H](CO)[C@H](c3ccc(-c4ccc(C#N)cc4)cc3)[C@H]2C1,1.7,-7.4,.,0.5,.,.
C[C@@H]1CN([C@@H](C)CO)C(=O)c2cc(-c3ccccc3)cnc2O[C@@H]1CN(C)C(=O)C1CCCCC1,-8.7,12.2,-0.1,-0.7,6.2,.
COc1ccc(C(=O)COC(=O)C2CCC(=O)N2)cc1 (stereo not given),16.7*,1.5,0.4,0.0,17.3,-4.4
c1n[nH]c(NC2=NCCC2)n1,.,.,.,.,60.5*,-0.5
C[C@@H]1CN([C@@H](C)CO)C(=O)c2cccc(NC(=O)Nc3ccc(C(F)(F)F)cc3)c2O[C@@H]1CN(C)Cc1ccc(C(=O)Nc2ccccc2N)cc1,2.1,-3.7,-0.3,0.4,.,.
CCOc1ccc(NN=C(C(=O)OC)C(=O)OC)c([N+](=O)[O-])c1,-5.1,37.0*,0.0,0.0,-11.2,-5.0
ClC(CCN1CCN(Cc2ccccc2)CC1)c1ccccc1 (stereo not given),-3.3,30.7*,0.0,0.4,2.3,-2.8
CCCCCCCCSc1nnc2[nH]c(=O)cc(N)n12,-1.1,-0.1,42.9*,0.1,6.3,-2.1
COc1ccc(NC(=O)c2cccnc2N2CCCC2)cc1,18.8*,-0.8,0.0,.,-2.1,.
O=C(C[C@H]1CC[C@@H]2[C@H](COC[C@H](O)CN2C(=O)c2cnccn2)O1)NCc1ccc(F)cc1,7.1,1.8,-0.2,0.0,0.7,-17.4
O=C1C=CC(=O)c2c(O)c(N3CCN(CCO)CC3)c(Cl)c(O)c21,-0.6,4.2,-0.1,-0.1,31.1*,10.4
COc1ccc(NC(=O)Nc2ccc3c(c2)C(=O)N([C@H](C)CO)C[C@H](C)[C@H](CN(C)S(=O)(=O)c2ccc(OC)cc2)OCCCC[C@H](C)O3)cc1,.,15.2,-0.1,0.1,-18.8,-2.6
O=C(Cc1ccccc1)N1CCC(c2ccccc2)C1 (stereo not given),-8.7,5.5,0.0,0.3,-9.9,1.0
Cc1ccccc1S(=O)(=O)N1CC[C@@H]2[C@H](CO)Nc3ccc(-c4ccccc4F)cc3[C@@H]21,0.8,43.3*,0.6,0.1,-0.4,-4.5
CCOc1ncccc1C(=O)OCC(=O)NCc1ccc2c(c1)OCO2,-0.6,2.2,42.6,0.0,1.2,5.3
Cc1noc(C)c1NC(=O)Nc1ccc2c(c1)C(=O)N([C@H](C)CO)C[C@H](C)[C@@H](CN(C)Cc1ccncc1)OCCCC[C@@H](C)O2,3.1,-1.8,-0.5,0.0,-8.1,.
CN(C)C(=O)c1cc2c(c(-c3cccc(-c4ccccc4F)c3)n1)[C@H](CCO)N(S(C)(=O)=O)C2,0.1,3.2,-0.1,-0.1,.,-2.1
C[C@H](CO)N1C[C@H](C)[C@H](CN(C)S(=O)(=O)c2cccc(F)c2)OCc2cn(nn2)CCCC1=O,.,.,.,0.2,.,-2.1
Cc1ccc(S(=O)(=O)N(C)C[C@H]2Oc3ccc(NS(=O)(=O)c4ccc(Cl)cc4)cc3CC(=O)N([C@@H](C)CO)C[C@H]2C)cc1,7.5,26.6*,-0.2,-1.0,4.0,.
SMILES,SIRT5 inh,DENV2 CPE rescue,FGF22 binding,XiGFP reactiv,ARNT-TACC3 inh,FN deposit inh
COc1ccc(NC(=O)N(C)C[C@@H]2Oc3ccc(NC(=O)Nc4ccccc4)cc3CC(=O)N([C@@H](C)CO)C[C@@H]2C)cc1,2.4,25.4*,0.1,-0.1,9.2,3.7
O=C(c1cc2c(=O)n3ccccc3nc2s1)N1CCN(Cc2ccccc2)CC1,-5.9,-7.2,0.1,0.2,.,3.3
COCC(=O)Nc1ccc2c(c1)C(=O)N(C)C[C@H](OC)[C@@H](C)CN(C(=O)C1CCCC1)[C@H](C)CO2,-5.3,0.1,-0.6,0.2,-3.5,-4.0
COc1ccc(C[C@H]2CN3C(=NC[C@@H]3C(C)C)N2C[C@H](C)NC(=O)c2ccc(C)c(Br)c2)cc1,.,-15.7,-0.1,0.1,-0.6,0.3
Cc1csc2ncc(C(=O)N3c4ccccc4CC3C)c(=O)n12 (stereo not given),16.4*,2.1,-0.3,0.3,.,-4.1
Cc1ccc(S(=O)(=O)N(C)C)cc1NC(=O)c1cc(S(=O)(=O)N2CCCCC2)ccc1N1CCOCC1,-3.6,22.7*,-0.2,0.0,-7.8,0.2
CC(=O)NCCNc1nc(NCc2cccs2)nc2ccsc12,-2.1,70.9*,-0.2,0.0,.,-1.9
O=C1NC(=O)/C(=C/c2cc3c(cc2Br)OCO3)S1,5.2,21.7*,-0.2,0.1,6.9,-2.7
COC(=O)N(C)C[C@@H]1OCc2cn(nn2)CCCC(=O)N([C@H](C)CO)C[C@H]1C,2.7,-2.5,-0.4,0.1,6.3,13.3
COc1ccc(S(=O)(=O)N(C)C[C@@H]2Oc3c(NS(C)(=O)=O)cccc3C(=O)N([C@@H](C)CO)C[C@H]2C)cc1,20.1*!,-8.2,-0.2,-1.3,-5.0,-0.8
O=C(O)CC(C(=O)O)N1C(=O)/C(=C/C=C/c2ccco2)SC1=S (stereo not given),30.2*,4.5,0.1,-0.1,-0.7,7.0
CN1C(=O)c2cc(NC(=O)c3cccc(C(F)(F)F)c3)ccc2OC[C@H]2O[C@H](CC(=O)NCCN3CCCC3)CC[C@@H]21,4.5,1.7,-0.4,0.0,5.6,18.4
COc1ccc(NC(=O)N(C)C[C@@H]2Oc3c(NS(=O)(=O)c4ccc(Cl)cc4)cccc3C(=O)N([C@@H](C)CO)C[C@@H]2C)cc1,4.8,15.9,-0.5,-1.2,5.2,-0.1
C/C(=N\NC(=O)c1ccc([N+](=O)[O-])cc1)c1cc2ccccc2oc1=O,.,.,.,0.0,.,2.7
